From PubChem
The entries come from a sample that favours hits as a whole.
ROMK primary = human ROMK K+ channel modulation, primary screen; 2% of 130,000 active; AID 1918; B-score at 10 µM; P48048; Tet-inducible ROMK, thallium flux fluorescence; actives lie on both sides;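 active means signal ratio slope over the read window, or its plate-corrected B-score, at least 3 SD from the plate mean, either direction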;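 further: B-score of the F/F0 ratio slope over 7 to 12 s after thallium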
Target sequence (P48048 whole entry, looked up): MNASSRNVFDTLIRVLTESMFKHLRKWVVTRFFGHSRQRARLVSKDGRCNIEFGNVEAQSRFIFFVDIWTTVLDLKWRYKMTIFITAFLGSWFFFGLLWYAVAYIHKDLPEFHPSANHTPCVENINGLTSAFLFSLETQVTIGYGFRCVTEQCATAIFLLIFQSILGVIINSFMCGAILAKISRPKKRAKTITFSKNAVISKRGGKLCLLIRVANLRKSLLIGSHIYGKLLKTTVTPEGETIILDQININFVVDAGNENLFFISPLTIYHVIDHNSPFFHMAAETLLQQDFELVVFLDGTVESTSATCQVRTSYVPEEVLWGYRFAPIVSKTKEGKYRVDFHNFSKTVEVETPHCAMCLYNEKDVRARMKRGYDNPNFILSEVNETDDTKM
Calb biofilm kill = mixtures killing C. albicans biofilm; C. albicans biofilm persisters + clotrimazole, fluorescence viability; primary screen in compound mixtures of four per well; inhibition, % at 7.6 µM; 0.02% of 120,000 active;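 active means inhibition above 30.3% in the primary screen of four-compound pools, then above 30% when the compound was retested; inconclusive means passed the primary limit but could not be retested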;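 further: compounds exposed to preformed 24 h biofilms for 48 h; 0% = untreated biofilm control and 100% = clotrimazole plus chlorhexidine kill blank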
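Probe or stimulus – Clotrimazole 50 µg/mL co-treatment · System – C. albicans biofilms · Schedule – 24 h biofilm formation, then 48 h compound exposure, 37 °C · Evaluation – percent inhibition of biofilm viability · Technique – 2-h Alamar Blue fluorescence, 535/590 nm excitation/emission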
ROMK hit retest = human ROMK channel modulation, retest confirmation | AID 1917 | shares compounds with ROMK primary | normalized thallium flux (F/F0 slope) at 10 µM | ROMK thallium flux, fluorescence ratio; active compounds read low | 54% of 3,000 active;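 active means Flux at 10 µM at least 3 SD below or above vehicle control mean in one or both replicates; inconclusive means no clear call, values can overlap the other calls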
Numbers without * were called inactive; ? = inconclusive; . = no result given.

SMILES | ROMK primary | Calb biofilm kill | ROMK hit retest
O=C(O)Cc1csc(-c2ccccc2)n1 | 0.19 | 12 | .
CC(=C\c1ccco1)/C=C(\C#N)C(=O)NCCc1c[nH]c2ccccc12 | . | 12 | .
Cc1cc(Cl)ccc1OC(C)C(=O)Nc1ccccc1N1CCOCC1 (stereo unspecified) | . | . | ?
O=[N+]([O-])c1ccc(N2CCCCC2)c(-c2nn[nH]n2)c1 | 0.68 | 10 | .
Cc1cc(/C=N/NC(=O)c2cccc(F)c2)c(C)n1-c1ccccc1 | 4.8* | 16 | 0.092
O=c1c2ccccc2c2ccccc2c(=O)n1-c1ccccc1 | -0.59 | 11 | .
COC(=O)CN1C(c2cccc(Cl)c2)=Nc2ccc(Cl)cc2C1c1ccccc1 (stereo unspecified) | . | 8 | 0.055*
CN(C/C(O)=C(\C#N)c1ccccc1)C1CCCCC1 | 0.6 | . | .
Clc1ccc(OCCCNCc2ccccc2)c(Br)c1 | -3* | . | 0.064*
Cc1cccc(-n2c(C)cc(/C=N/NC(=O)c3cccc([N+](=O)[O-])c3C)c2C)c1 | -0.088 | . | .
CN(C)/C=C/C(=O)c1cnc(-c2ccccc2Cl)s1 | 0.27 | 8 | .
CCOC(=O)c1c(NC(=S)Nc2ccccc2)sc(C)c1C | . | 7 | .
COC(=O)/C(=C\c1cc(OC)c(OC)c(OC)c1)c1nc2ccccc2[nH]1 | -1.8 | 15 | .
COC(=O)c1c(C)oc(C)c1S(=O)(=O)NCc1ccc(OC)cc1 | 1 | 22 | .
CCOc1cccc2sc(N(CCCN(C)C)C(=O)Cc3ccccc3)nc12 | -3.2* | 10 | 0.057*
N#Cc1c2n(c3c(=O)n(Cc4ccc(Cl)cc4)cnc13)CCCCC2 | 0.21 | . | .
COC(=O)C(CCSC)NS(=O)(=O)c1ccc(Cl)cc1 (stereo unspecified) | -0.078 | 21 | .
CCOC(=O)CNC(=O)CNC(=O)Cn1ccc2ccccc2c1=O | -0.51 | . | .
COc1ccc(-n2c(C)c([N+](=O)[O-])c3ccc(O)c(CN4CCCCC4)c32)cc1 | -0.76 | . | .
Cc1ccc(NC(=O)COC(=O)c2cccc(N3C(=O)c4ccccc4C3=O)c2)cc1 | . | 11 | .
O=c1oc2ccccc2c(NCCO)c1[N+](=O)[O-] | -0.39 | 8 | .
Fc1ccc(-c2csc(=S)[nH]2)cc1 | 1.8 | -6 | .
CCN(CC(=O)NCc1ccc(Cl)cc1)Cc1cc(=O)n2ccsc2n1 | 1.6 | 7 | .
CCCCOc1ccc(C2CC(=O)N(C)C2=O)cc1 (stereo unspecified) | -0.44 | . | .
Clc1ccccc1-c1nnc2sc(-c3ccccn3)nn12 | . | 5 | 0.079
SMILES | ROMK primary | Calb biofilm kill | ROMK hit retest
Cc1ccc(S(=O)(=O)Nc2ccc(S(=O)(=O)NC(C)(C)C)cc2)cc1 | 0.45 | . | .
NNC(=O)[C@H]1C[C@@H]1c1ccccc1 | 0.069 | 21 | .
CCN1C(=O)CC(N2CCN(c3ccc(C(=O)c4ccncc4)cc3)CC2)C1=O (stereo unspecified) | 0.69 | . | .
N/C(=N\OC(=O)c1ccc(Cl)c([N+](=O)[O-])c1)c1ccccn1 | -3.8* | 6 | 0.079
Cc1cc(C=C2C(=O)c3ccccc3C2=O)c(C)n1C | 0.43 | 16 | .
Cc1ccc(S(=O)(=O)C(C#N)c2nc3ccccc3nc2N2CCC(C)CC2)cc1 (stereo unspecified) | . | . | 0.068*
CCc1cccc(CC)c1NC(=O)CN1C2CCCC1CC(NC(=O)Nc1cccc(OC)c1)C2 (stereo unspecified) | -4* | 6 | ?
COc1ccc(S(=O)(=O)N(C)C)cc1NC(=O)COC(=O)c1nc2nccc(C)n2n1 | . | 1 | 0.075
CCCCC(=O)Nc1ccc(Br)cn1 | -0.31 | . | .
Cc1ccc(NC(=O)C(=O)Nc2ccc(C)cn2)nc1 | 0.98 | 14 | .
CCC1COC(c2cccn2Cc2ccccc2Cl)=N1 (stereo unspecified) | . | 6 | .
COc1ccc(S(=O)(=O)N2CCOCC2)cc1Br | -2 | 11 | .
Cc1ccc(NC(=O)NCC2CCN(Cc3cc(C)ccc3Cl)CC2)c(C)c1 | -3.8* | 10 | 0.054*
O=C1/C(=C/c2ccncc2)CCc2ccccc21 | -1.7 | 16 | .
CC(=O)c1c(C)nc(-c2cccc([N+](=O)[O-])c2)n1O | -4.7* | 23 | 0.063*
CCCCn1c(=O)[nH]c(=O)c2c1nc(-c1ccc(C)c([N+](=O)[O-])c1)n2CC | 0.38 | 6 | .
Cn1cc(/C=C2\SC(=S)N(NC(=O)c3ccccc3)C2=O)c2ccccc21 | -3* | 13 | 0.058*
CCCCNS(=O)(=O)c1ccc(OC)c2ncccc12 | 1 | . | .
CC(=O)c1ccc(Nc2ccc(-c3ccccc3C)nn2)cc1 | -0.73 | 20 | .
COc1ccc(/C(O)=C/C(=O)C(=O)Nc2c(C)n(C)n(-c3ccccc3)c2=O)cc1 | 0.33 | . | .
COc1ccc(N=C2CCS(=O)(=O)c3sccc32)cc1 | -0.25 | 4 | .
Cc1ccc(S(=O)(=O)CC(=O)c2ccccc2)cc1 | -0.93 | . | .
COC(=O)CN1C(c2ccc(OC)cc2)=Nc2ccc(Cl)cc2C1c1ccccc1 (stereo unspecified) | . | 20 | .
CCOC(=O)c1c(C)n(C)c2ccc(O)c(CN3CCCCC3)c12 | -2.5 | . | .
O=C(COc1ccc2ccccc2c1)Nc1nccs1 | -0.94 | 26 | .
SMILES | ROMK primary | Calb biofilm kill | ROMK hit retest
COc1ccc(S(=O)(=O)NCC(c2cccnc2)N2CCN(c3ccc(F)cc3)CC2)cc1C (stereo unspecified) | -3.8* | . | 0.074
Cc1ccc(S(=O)(=O)O/N=C2\CCCc3ccccc32)cc1 | 0.69 | . | .
CCOC(=O)C(=NCCCN(C)C)NNc1cc(C(F)(F)F)ccc1Cl | -2.7* | 23 | 0.059*
C/C(CC(=O)NCc1ccco1)=N\NC(=O)COc1ccc(Cl)cc1Cl | 3.6* | 6 | 0.092
COc1cnc(-c2ccccn2)nc1Sc1ccccc1 | -3 | 31 | ?
COc1ccc(NC(=O)Cn2c(=O)n(-c3ccccc3)c(=O)c3oc4ccccc4c32)c(OC)c1 | 1.7 | 8 | .
CCOC(=O)c1c(-c2ccccc2)oc2ccc(OCC(=O)O)cc12 | . | -1 | .
O=C(NNC(=O)c1csc(-c2cccnc2)n1)c1ccccc1 | -0.9 | 10 | .
CCOC(=O)N/N=C/C(Cl)=C/c1ccccc1 | 0.79 | 15 | .
CCOC(=O)c1c2ccc(OCC(=O)NN)cc2n2ccccc12 | -2.8* | 15 | 0.055*
CCN(CC)C(=O)CSc1nc2sc(C)c(C)c2c(=O)[nH]1 | . | . | 0.076
CCC(=O)N1CC(C)C(=O)Nc2ccccc21 (stereo unspecified) | 1 | . | .
CC1(C)C2CCC1(CS(=O)(=O)N1CCCc3ccccc31)C(=O)C2 (stereo unspecified) | -3.4* | . | 0.07
Oc1c(Cl)cc(Cl)cc1/C=N/c1nc(-c2ccc(Cl)cc2)cs1 | . | 15 | .
Cc1ccc2c(c1)CC1(CN2C)C(=O)OC(C)(C)OC1=O | 0.41 | . | .
CC1(C)CC(=O)C2=C(C1)N(c1cccnc1)C(N)=C(C#N)C2c1cccs1 (stereo unspecified) | 0.6 | 3 | .
Cc1ccsc1C(=O)c1sccc1C | . | 8 | .
COc1ccccc1NS(=O)(=O)c1cc(C)ccc1C | 0.3 | . | .
